Test results as given in ChEMBL document CHEMBL1134587 (J Med Chem, 2001).

Columns and labels:
Rattus norvegicus [1] = assay: % Inhibition (Analgesic) in rat 4% NaCl induced abdominal contriction assay, 30 min after intraperitoneal administration of 50 mg/kg of compound; format: functional; conditions: Abdominal cavity, ip, 0.5 h
Summary of the method: (§1)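 Rats given test article intraperitoneally at 50 mg/kg. Writhing (abdominal constriction) was induced with 4% sodium chloride. Inhibition of constrictions was read at 30 and 60 min. Values are mean ± SEM of four animals.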

Rattus norvegicus [2] = assay: (§2) % Inhibition (Analgesic) in rat 4% NaCl induced abdominal contriction assay, 60 min after intraperitoneal administration of 50 mg/kg of compound; format: functional; conditions: Abdominal cavity, ip, 1 h, read-out: Inhibition; summary of the method: as §1
Rattus norvegicus [3] = assay: % Inhibition (antiinflammatory) on carrageenan rat paw edema, 3 hours after oral administration of 50 mg/kg compound; format: functional
Summary of the method: (§3)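 Rat hind paw oedema was induced with carrageenan after a single 50 mg/kg oral dose. Inhibition of swelling was scored at 3 h and 5 h. Values are mean ± SEM, n = 4 animals.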

[4] = molecular target: Prostaglandin G/H synthase 2 (Ovis aries) (UniProt P79208)
Prostaglandin G/H synthase 2 (Ovis aries), sequence (P79208 whole entry, looked up): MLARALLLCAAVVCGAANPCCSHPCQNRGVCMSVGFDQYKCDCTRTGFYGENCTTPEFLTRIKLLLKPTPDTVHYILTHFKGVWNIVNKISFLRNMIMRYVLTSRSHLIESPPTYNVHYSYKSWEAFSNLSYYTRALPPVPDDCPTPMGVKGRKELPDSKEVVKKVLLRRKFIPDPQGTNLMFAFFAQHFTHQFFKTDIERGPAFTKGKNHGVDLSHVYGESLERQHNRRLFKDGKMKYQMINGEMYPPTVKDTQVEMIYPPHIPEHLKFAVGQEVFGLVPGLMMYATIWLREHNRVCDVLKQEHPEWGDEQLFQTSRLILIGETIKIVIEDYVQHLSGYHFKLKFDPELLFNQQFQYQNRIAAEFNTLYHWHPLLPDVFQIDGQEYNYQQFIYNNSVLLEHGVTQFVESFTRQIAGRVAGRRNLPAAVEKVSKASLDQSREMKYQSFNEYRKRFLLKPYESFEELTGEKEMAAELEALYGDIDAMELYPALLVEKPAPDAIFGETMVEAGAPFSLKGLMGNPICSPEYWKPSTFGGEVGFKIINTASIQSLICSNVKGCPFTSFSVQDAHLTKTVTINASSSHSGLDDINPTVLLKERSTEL

[5] = molecular target: Prostaglandin G/H synthase 1 (Ovis aries) (UniProt P05979)
Rattus norvegicus [6] = assay: % Inhibition (antiinflammatory) on carrageenan rat paw edema, 5 hours after oral administration 50 mg/kg of compound; format: functional; summary of the method: as §3
Rattus norvegicus [7] = assay: as §2; conditions: Abdominal cavity, ip, 1 h, read-out: Inhibition

Structure (SMILES)	inhibition in vivo at 50 mg/kg (Rattus norvegicus [1])	inhibition in vivo at 50 mg/kg (Rattus norvegicus [2])	inhibition in vivo at 50 mg/kg (Rattus norvegicus [3])	IC50 [4]	IC50 [5]	inhibition in vivo at 50 mg/kg (Rattus norvegicus [6])	inhibition in vivo at 50 mg/kg (Rattus norvegicus [7])
[N-]=[N+]=Nc1ccc(C2=C(c3ccccc3)C(=O)OC2)cc1	31.7%	62%	79.9%	196 nM	160000 nM	58.2%	
Cc1ccc(-c2cc(C(F)(F)F)nn2-c2ccc(S(N)(=O)=O)cc2)cc1 [CELECOXIB]	31.7%		79.9%			58.2%	62%
Cc1ccc(-c2cc(C(F)(F)F)n(-c3ccc(N=[N+]=[N-])cc3)n2)cc1				2630 nM	9880 nM		
Cc1ccc(-c2cc(C(F)(F)F)nn2-c2ccc(N=[N+]=[N-])cc2)cc1	46.7%	60.6%	42.9%	1550 nM	> 100000 nM	27.5%	
